In ChEMBL document CHEMBL1129385, “Aspartic acid conjugates of 2-(3,4-dichlorophenyl)-N-methyl-N-[(1S)-1(3-aminophenyl)-2-(1-pyrrolidi nyl) ethyl]acetamide: kappa opioid receptor agonists with limited access to the central nervous system” (J Med Chem, 1996):
pIC50, pKi: −log10 of the molar value.

Experiments:
[1] = species on record: Cavia porcellus; test: Compound was tested for their agoinst potencies on the electrically stimulated Guinea pig ileal longitudinal muscle preparation.; format: functional; settings: Muscle tissue
[2] = test system: Mus musculus; test: Compound was evaluated for Antinociceptive potencies in mice for in vivo activity Mouse abdominal stretch assay by icv administration; format: functional; settings: Abdomen, central
[3] = test system: Mus musculus; test: Compound was evaluated for Antinociceptive potencies in mice for in vivo activity in mouse tail-flick by icv administration; format: functional; settings: central
[4] = test system: Mus musculus; test: Compound was evaluated for Antinociceptive potencies in mice for in vivo activity in mouse tail-flick by iv administration; format: functional
[5] = species on record: Mus musculus; test: Compound was tested for their agoinst potencies on the electrically stimulated mouse vas deferens.; format: functional
[6] = target: Mu-type opioid receptor (Cavia porcellus, UniProt P97266); test: Compound was tested for the binding affinity and selectivity by competitive inhibition of radioligands on opioid Mu receptor in guinea pig brain membranes; format: cell membranes, Membrane
Method in brief: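 Competition binding in guinea pig brain membranes for μ opioid sites against 2 nM [³H]DAMGO, using a modified Werling method. Ki values are arithmetic means of three experiments.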

[7] = target: T1, Kappa-type opioid receptor (Cavia porcellus, UniProt P41144); test: Compound was tested for the binding affinity and selectivity by competitive inhibition of radioligands on opioid kappa receptor in guinea pig brain membranes; format: cell membranes, Membrane
Method in brief: (§1)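 Competition binding in guinea pig brain membranes for κ opioid sites against 1 nM [³H]U69,593, using a modified Werling method. Ki values are arithmetic means of three experiments.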

[8] = test system: Mus musculus; test: Peak time for Antinociception Tail-flick(min) by icv administration in mice.; format: functional
[9] = test system: Mus musculus; test: Peak time for Antinociception Tail-flick(min) by iv administration in mice.; format: functional
[10] = test system: Mus musculus; test: Peak time for Antinociception writhing(min) by icv administration in mice.; format: functional
[11] = test system: Mus musculus; test: Peak time for Antinociception writhing(min) by iv administration in mice.; format: functional
[12] = test system: Mus musculus; test: Compound was evaluated for Antinociceptive potencies in mice for in vivo activity in Analgesic activity in the second phase of the mouse formalin assay by iv administration; format: functional
[13] = target: T1, Kappa-type opioid receptor; test: Compound was tested for the binding affinity and selectivity by competitive inhibition of radioligands on Opioid receptor kappa 1 in guinea pig brain membranes; format: cell membranes, Membrane; method in brief: as §1

| SMILES | pIC50 [1] | ED50 [2] | ED50 [3] | ED50 [4] | pIC50 [5] | pKi [6] | pKi [7] | Time [8] | Time [9] | Time [10] | Time [11] | ED50 [12] | pKi [13] |
| --- | --- | --- | --- | --- | --- | --- | --- | --- | --- | --- | --- | --- | --- |
| CN(C(=O)Cc1ccc(Cl)c(Cl)c1)[C@H](CN1CCCC1)c1cccc(NC(=O)[C@@H](N)CC(=O)O)c1 | 9.08 | 0.0068 µmol/kg | 0.335 µmol/kg | 0.85 µmol/kg | 8.60 | 6.34 | 9.47 | 30 min | 20 min | 10 min | 10 min | 0.01 µmol/kg | – |
| CN(C(=O)Cc1ccc(Cl)c(Cl)c1)[C@H](CN1CCCC1)c1cccc(NC(=O)C[C@H](N)C(=O)O)c1 | 9.26 | 0.011 µmol/kg | 0.502 µmol/kg | 5.12 µmol/kg | 8.20 | – | – | 30 min | 30 min | 30 min | 10 min | – | – |
| CN(C(=O)Cc1ccc(Cl)c(Cl)c1)[C@H](CN1CCCC1)c1cccc(NC(=O)[C@H](N)CC(=O)O)c1 | 8.34 | 0.046 µmol/kg | – | – | 8.39 | 6.55 | – | – | – | 10 min | 10 min | 1.05 µmol/kg | 8.92 |
